Results: ChEMBL document CHEMBL5108074 (J Med Chem, 2022)

Tests used:
[1] = Half life in Sprague-Dawley rat at 10 mg/kg, po and 1 mg/kg, iv measured upto 24 hrs by LC-MS analysis; assay type: ADME, organism-based; conditions: in vivo
How it was run: (§1)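 Male Sprague-Dawley rats, two per route, single dose. IV: 1 mg/kg given as 1 mL/kg of a nominal 1 mg/mL formulation in vehicle. PO: 10 mg/kg given as 5 mL/kg of a 2 mg/mL formulation. PK parameters from noncompartmental analysis. Clearance expressed relative to rat liver blood flow of 80 mL/min/kg.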

[2] = Oral bioavailability in Beagle dog at 1 mg/kg measured upto 24 hrs by LC-MS analysis; assay type: ADME, organism-based, Canis lupus familiaris; conditions: in vivo
[3] = Clearance in Sprague-Dawley rat blood at 1 mg/kg, iv measured upto 24 hrs by LC-MS analysis; assay type: ADME, organism-based; conditions: whole blood; how it was run: as §1
[4] = target: Cytochrome P450 2C19 (Homo sapiens, UniProt P33261); test: Inhibition of CYP2C19 in human liver microsomes assessed as reduction in 4-hydroxymephenytoin metabolite formation incubated for 30 mins in presence of NADPH by LC-MS/MS analysis; assay type: ADME, Microsome
[5] = target: Voltage-gated inwardly rectifying potassium channel KCNH2 (Homo sapiens, UniProt Q12809); test: Inhibition of hERG expressed in CHO cells by whole cell patch clamp assay; assay type: toxicity, cell-based
How it was run: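 hERG K+ current recorded by automated whole-cell patch clamp in CHO cells stably expressing hERG. Concentrations tested up to a maximum of 33 μM.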

[6] = Thermodynamic solubility of the compound in FaSSGF at 1 mg/ml at pH 1.6 measured after 4 hrs; assay type: physicochemical; conditions: buffer, pH 1.6, 4 h
How it was run: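 Compound (nominal 1 or 100 mg/mL as free base) added to biorelevant medium preheated to 37 °C: FaSSGF at pH 1.6 or FaSSIF at pH 6.5. Vortexed, then shaken 4 h at 37 °C (~500 rpm). Centrifuged at 15000g for 10 min at 37 °C. Supernatant diluted and quantified against calibration standards. Crystalline material used where stated.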

[7] = target: Tissue-type plasminogen activator (Homo sapiens, UniProt P00750); test: Inhibition of human tissue plasminogen activator preincubated for 5 mins followed by substrate addition by fluorometer analysis
How it was run: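 Each protease (commercial, typically purified from human plasma) was preincubated with inhibitor for 5 min, then a fluorogenic substrate specific to that enzyme was added. Cleavage was followed kinetically by fluorometry. IC50 came from a four-parameter logistic fit to the normalized rate of fluorescence increase.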

[8] = target: Trypsin (Homo sapiens, UniProt P07477+P07478+P35030); test: Inhibition of human trypsin preincubated for 5 mins followed by substrate addition by fluorometer analysis; assay type: protein assay
How it was run: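 Human proteases, typically purified from plasma, preincubated with compound for 5 min. A protease-specific fluorogenic substrate was then added and cleavage followed kinetically on a fluorometer. IC50 from a four-parameter logistic fit to the normalized rate of fluorescence increase.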

[9] = Volume of distribution at steady state in Beagle dog at 1 mg/kg, po and 1 mg/kg, iv measured upto 24 hrs by LC-MS analysis; assay type: ADME, organism-based, Canis lupus familiaris; conditions: in vivo
[10] = Clearance in Beagle dog assessed as liver blood flow at 1 mg/kg, iv measured upto 24 hrs by LC-MS analysis; assay type: ADME, organism-based, Canis lupus familiaris; conditions: in vivo
[11] = Thermodynamic solubility of the compound in FaSSGF at 100 mg/ml at pH 1.6 measured after 4 hrs; conditions: pH 1.6, 4 h
[12] = target: Coagulation factor XI (Homo sapiens, UniProt P03951); test: Inhibition of human factor 11a preincubated for 5 mins followed by substrate addition by fluorometer analysis
How it was run: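 Enzyme from the selectivity panel of serine proteases, typically purified from human plasma. The inhibitor was preincubated with the enzyme for 5 min before a protease-specific fluorogenic substrate was added. Substrate cleavage was followed kinetically. IC50 came from a four-parameter logistic fit to the normalized rate of fluorescence increase.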

Cytochrome P450 2C19, sequence (P33261 whole entry): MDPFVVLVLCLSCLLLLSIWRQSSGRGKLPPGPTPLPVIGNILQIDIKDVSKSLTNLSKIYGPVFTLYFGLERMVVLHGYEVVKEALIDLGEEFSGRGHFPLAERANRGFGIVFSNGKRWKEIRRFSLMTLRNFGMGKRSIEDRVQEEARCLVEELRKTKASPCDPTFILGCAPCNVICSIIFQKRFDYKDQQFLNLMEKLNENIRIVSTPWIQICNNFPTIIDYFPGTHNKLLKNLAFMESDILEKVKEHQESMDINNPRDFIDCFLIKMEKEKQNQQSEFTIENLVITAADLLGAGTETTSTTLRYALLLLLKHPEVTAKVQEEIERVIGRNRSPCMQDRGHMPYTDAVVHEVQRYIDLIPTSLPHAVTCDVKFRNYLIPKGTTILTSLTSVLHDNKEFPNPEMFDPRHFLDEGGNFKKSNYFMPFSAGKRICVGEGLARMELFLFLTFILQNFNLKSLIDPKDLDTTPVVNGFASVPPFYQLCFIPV
Tissue-type plasminogen activator, sequence (P00750 whole entry): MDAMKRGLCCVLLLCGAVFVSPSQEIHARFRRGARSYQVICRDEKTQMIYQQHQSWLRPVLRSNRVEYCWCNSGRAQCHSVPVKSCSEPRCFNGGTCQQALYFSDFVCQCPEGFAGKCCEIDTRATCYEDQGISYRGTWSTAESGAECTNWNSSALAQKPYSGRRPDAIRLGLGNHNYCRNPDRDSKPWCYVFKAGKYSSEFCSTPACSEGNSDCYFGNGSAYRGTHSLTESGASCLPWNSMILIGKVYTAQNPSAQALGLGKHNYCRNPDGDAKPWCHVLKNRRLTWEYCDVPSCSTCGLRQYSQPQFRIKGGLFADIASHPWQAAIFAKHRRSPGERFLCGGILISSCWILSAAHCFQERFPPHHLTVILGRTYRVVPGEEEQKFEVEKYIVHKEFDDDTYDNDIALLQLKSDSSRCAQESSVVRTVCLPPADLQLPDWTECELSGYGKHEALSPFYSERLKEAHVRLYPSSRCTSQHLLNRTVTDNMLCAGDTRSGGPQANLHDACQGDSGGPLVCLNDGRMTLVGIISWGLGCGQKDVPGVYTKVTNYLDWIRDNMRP
Coagulation factor XI, sequence (P03951 19-387 limits assumed): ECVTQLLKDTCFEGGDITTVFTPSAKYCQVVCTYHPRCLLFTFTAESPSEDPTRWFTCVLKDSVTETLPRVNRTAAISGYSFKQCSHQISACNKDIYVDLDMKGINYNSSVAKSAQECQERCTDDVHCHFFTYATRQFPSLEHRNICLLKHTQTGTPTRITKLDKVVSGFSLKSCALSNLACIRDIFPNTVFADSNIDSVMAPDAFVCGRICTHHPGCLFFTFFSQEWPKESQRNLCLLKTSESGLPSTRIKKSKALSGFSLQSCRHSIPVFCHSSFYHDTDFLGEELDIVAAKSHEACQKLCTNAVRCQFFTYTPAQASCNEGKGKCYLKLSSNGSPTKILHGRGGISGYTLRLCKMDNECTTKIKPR
Coagulation factor XI, sequence (P03951 388-625 limits assumed): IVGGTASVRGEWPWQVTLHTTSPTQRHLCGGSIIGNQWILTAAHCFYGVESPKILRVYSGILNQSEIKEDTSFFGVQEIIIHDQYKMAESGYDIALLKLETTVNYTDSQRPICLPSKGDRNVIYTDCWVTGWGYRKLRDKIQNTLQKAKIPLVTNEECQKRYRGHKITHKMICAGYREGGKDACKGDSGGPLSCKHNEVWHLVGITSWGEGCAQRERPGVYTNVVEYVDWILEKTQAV
Voltage-gated inwardly rectifying potassium channel KCNH2, sequence (Q12809 whole entry): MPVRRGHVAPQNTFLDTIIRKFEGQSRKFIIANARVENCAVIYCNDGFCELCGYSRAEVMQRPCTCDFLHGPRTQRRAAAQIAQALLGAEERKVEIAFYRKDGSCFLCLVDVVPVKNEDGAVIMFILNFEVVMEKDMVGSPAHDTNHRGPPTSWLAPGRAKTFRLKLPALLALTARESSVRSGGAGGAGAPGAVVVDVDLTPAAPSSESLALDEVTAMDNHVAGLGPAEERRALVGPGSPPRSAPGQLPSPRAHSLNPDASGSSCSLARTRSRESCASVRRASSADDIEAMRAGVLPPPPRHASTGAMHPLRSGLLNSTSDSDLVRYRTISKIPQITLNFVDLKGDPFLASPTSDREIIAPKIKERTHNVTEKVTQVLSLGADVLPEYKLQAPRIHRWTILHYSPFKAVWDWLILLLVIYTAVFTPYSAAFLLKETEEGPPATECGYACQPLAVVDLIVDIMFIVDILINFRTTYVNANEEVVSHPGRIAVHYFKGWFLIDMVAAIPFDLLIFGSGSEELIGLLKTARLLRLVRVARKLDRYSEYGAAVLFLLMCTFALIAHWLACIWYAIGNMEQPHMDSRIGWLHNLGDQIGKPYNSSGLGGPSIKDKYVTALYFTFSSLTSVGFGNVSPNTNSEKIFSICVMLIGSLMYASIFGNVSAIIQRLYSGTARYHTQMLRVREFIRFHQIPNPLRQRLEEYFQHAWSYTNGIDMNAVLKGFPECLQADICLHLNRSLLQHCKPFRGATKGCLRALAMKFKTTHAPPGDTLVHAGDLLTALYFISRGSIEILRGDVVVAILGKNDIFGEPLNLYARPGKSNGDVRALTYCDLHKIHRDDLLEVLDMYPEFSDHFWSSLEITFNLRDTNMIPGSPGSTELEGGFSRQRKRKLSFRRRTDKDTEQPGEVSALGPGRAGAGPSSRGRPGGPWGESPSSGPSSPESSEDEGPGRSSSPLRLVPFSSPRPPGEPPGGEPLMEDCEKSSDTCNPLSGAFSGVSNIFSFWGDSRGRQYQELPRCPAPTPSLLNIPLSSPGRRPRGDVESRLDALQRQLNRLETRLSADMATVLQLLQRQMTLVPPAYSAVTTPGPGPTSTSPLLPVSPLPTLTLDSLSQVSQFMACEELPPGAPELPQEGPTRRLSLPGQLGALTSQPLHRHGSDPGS

COCc1nn(Cc2ccc(Cn3ccccc3=O)cc2)cc1C(=O)NCc1nccc(OC)c1F [SEBETRALSTAT]
t1/2 [1]: 1 h | F [2]: 34% | clearance [3]: 20.9 mL/min/kg | IC50 [4]: > 25 µM | IC50 [5]: > 33 µM | Therm_solubility [6]: > 1000 µg/mL | IC50 [7]: > 10 µM | IC50 [8]: > 40 µM | Vdss [9]: 0.65 L/kg | LBF [10]: 33% | Therm_solubility [11]: 11000 µg/mL | IC50 [12]: > 40 µM
